# Screens from PubChem BioAssay.
# Rad51 HR inh: blocks human Rad51 in homologous recombination; Q06609; hRad51 DNA strand exchange, fluorescence dequenching; inhibition, % at 10 µM; hit rate 0.085% among 200,000;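 active means inhibition above 40% at the single screening dose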;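 further: 0% = DMSO control wells and 100% = blanks with heterologous ssDNA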
#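 Material: Human Rad51 nucleoprotein filaments preassembled on unlabelled ssDNA | Also added: Labelled 47-mer dsDNA for strand exchange | Dosing: Single dose, 10 µM final compound | Schedule: 30-min compound preincubation and 15-min exchange, both room temperature | Technique: Fluorescence dequenching at 485/520 nm | Measure: Percent inhibition relative to plate controls and blanks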
# SKKanGAS inh: SKKanGAS growth inhibition. hit rate 1.3% among 300,000. inhibition, % at 7.5 µM. S. pyogenes SKKanGAS, kanamycin growth, BacTiter-Glo, 6 h;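 active means mean replicate score, as percent of positive control median, at least 50; inconclusive means mean below 50 but one replicate at or above 50; inactive means mean and every replicate below 50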;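 further: strain carries kanamycin resistance gene driven by streptokinase promoter and grows in 40 µg/ml kanamycin; loss of luminescence reflects streptokinase promoter inhibition or plain growth inhibition; 0% = median of DMSO wells and 100% = positive control at its reference dose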
# Cl transport mod: modulators of human KCC2 chloride dependent transport. Q9H2X9. KCC2 cells, thallium flux FluoZin-2 fluorescence. B-score of Tl+ flux slope (higher = more flux/activation; lower = inhibition) at 10 µM. hit rate 2.2% among 190,000. AID 1456;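 active means thallium flux slope and its plate-corrected score both differing from the plate sample mean at a set confidence after two filtering rounds, in either direction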;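 further: slope of fluorescence scaled to starting intensity during 10 to 20 s after thallium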
# Target sequence (Q9H2X9 whole entry, looked up): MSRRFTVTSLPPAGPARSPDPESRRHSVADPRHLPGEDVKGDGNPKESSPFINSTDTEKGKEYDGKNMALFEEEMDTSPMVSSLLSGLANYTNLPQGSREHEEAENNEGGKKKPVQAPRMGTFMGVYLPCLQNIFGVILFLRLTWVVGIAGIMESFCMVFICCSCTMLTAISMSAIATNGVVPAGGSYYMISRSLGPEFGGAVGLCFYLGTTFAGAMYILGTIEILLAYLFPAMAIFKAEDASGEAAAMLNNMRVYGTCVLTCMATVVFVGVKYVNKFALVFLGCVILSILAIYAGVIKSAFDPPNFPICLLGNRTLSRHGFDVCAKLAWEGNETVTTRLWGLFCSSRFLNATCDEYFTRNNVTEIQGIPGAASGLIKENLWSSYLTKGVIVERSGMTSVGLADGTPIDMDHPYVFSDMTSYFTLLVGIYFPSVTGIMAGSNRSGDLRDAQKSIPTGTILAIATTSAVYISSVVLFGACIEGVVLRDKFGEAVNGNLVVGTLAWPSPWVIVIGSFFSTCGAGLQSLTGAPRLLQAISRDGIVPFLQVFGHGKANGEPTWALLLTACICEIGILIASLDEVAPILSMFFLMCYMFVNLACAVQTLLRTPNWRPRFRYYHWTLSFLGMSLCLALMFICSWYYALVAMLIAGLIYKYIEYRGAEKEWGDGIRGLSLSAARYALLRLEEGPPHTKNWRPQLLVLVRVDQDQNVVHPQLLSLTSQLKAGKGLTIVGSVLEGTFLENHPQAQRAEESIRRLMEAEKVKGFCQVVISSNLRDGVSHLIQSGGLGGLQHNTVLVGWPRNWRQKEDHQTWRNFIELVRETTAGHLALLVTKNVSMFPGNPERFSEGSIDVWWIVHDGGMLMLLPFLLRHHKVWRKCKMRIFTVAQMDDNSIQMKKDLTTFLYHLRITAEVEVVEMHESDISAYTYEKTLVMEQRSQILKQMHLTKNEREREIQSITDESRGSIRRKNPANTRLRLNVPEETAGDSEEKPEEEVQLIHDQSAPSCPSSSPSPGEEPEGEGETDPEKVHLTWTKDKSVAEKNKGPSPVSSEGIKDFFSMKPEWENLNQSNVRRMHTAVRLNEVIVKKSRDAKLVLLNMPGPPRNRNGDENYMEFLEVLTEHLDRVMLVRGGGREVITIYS
# WT yeast gro inh: growth inhibition of WT yeast, mitochondrial fusion screen | mitochondrial fusion phenotypic screen, WT strain | inhibition, % at 10 µM | hit rate 2.1% among 190,000 | AID 1362; in the data active means inhibition above about 58%; tested in S. cerevisiae
# Insulin prom up: MIN6 insulin promoter up-regulation; z-score at 5 µM; hit rate 0.3% among 190,000; MIN6 insulin promoter-GFP reporter, high-content imaging; active compounds read high;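 active means z-score above 3 at 5 µM with at least 500 cells counted in the well; inconclusive means wells under 500 cells, flagged as cytotoxic or low count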
# Autophagy mod: modulators of autophagy; MEF GFP-LC3 puncta imaging; test concentration mostly 10 µM; calls only at 10 µM (by protocol); hit rate 0.98% among 190,000; AID 463193;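 active means percentage of spot-positive cells more than 3 SD above its plate mean, without a fluorescence outlier flag or 80% toxicity; inconclusive means no clear call, values can overlap the other calls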;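 further: spot-positive cell cutoff set from DMSO-treated cells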
# KCC2 sec1: confirmation of human KCC2 transport modulators. normalised thallium flux (F/F0 slope) at 10 µM. shares compounds with Cl transport mod. HEK293-KCC2, thallium flux, FluoZin2 fluorescence; active compounds read high. hit rate 15% among 3,700. AID 1713;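 active means thallium flux slope above the same plate's solvent-only control mean plus 3 SD; inconclusive means the two replicate wells disagree; inactive means no significant difference from solvent-only control wells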
# KCC2 bumet counter: thallium flux despite bumetanide block in KCC2 cells, secondary assay 3 | shares compounds with Cl transport mod | HEK293-KCC2 + bumetanide/ouabain, thallium flux FluoZin2; active compounds read high | normalized thallium flux at 10 µM | hit rate 49% among 3,700 | AID 1714;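 active means thallium entry rate above the same plate's blocked-transporter control wells by more than 3 SD; inconclusive means the two repeat wells disagree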;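 further: raw slope of fluorescence over initial fluorescence between 10 and 20 s after thallium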
# KCC2 secondary2: KCC2 (human) modulation, second secondary assay; HEK293-KCC2, thallium flux FluoZin2 fluorescence; actives lie on both sides; F/F0 rise rate, 10–20 s post-thallium; AID 1715; shares compounds with Cl transport mod; hit rate 23% among 3,700; normalized thallium flux at 10 µM;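 active means thallium flux slope more than 3 SD above or below the plate's solvent-only control mean, mostly below; inconclusive means the two repeat wells disagreed; inactive means no significant shift from solvent-only controls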;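 further: raw slope with 0.1% DMSO as baseline and bumetanide as block control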
# HEK293 Tl flux: parental HEK flux effect, counter-screen; thallium flux rate (normalised fluorescence) at 10 µM; shares compounds with Cl transport mod; HEK293 parental cells, thallium flux FluoZin2, ouabain; baseline-ratio fluorescence slope, 10–20 s after thallium; hit rate 46% among 3,700;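 active means thallium flux rate significantly above the same plate's solvent-only control wells, beyond their mean plus 3 SD; inconclusive means the two replicate wells gave conflicting results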
# KCC2 ouabain: modulates human KCC2 on retest with ouabain | shares compounds with Cl transport mod | HEK293-KCC2, thallium flux FluoZin2 fluorescence; bidirectional: low = inhibitor, high = activator | raw Tl+ flux slope (below DMSO = inhibition, above = activation) at 10 µM | hit rate 48% among 3,700;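 active means thallium flux slope beyond 3 SD from same-plate DMSO control mean in most replicates, usually higher, sometimes lower; inconclusive means repeat tests gave conflicting results; inactive means no significant difference from controls in most replicates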;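 further: slope of initial-normalized fluorescence between seconds 10 and 20 after thallium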
# HEK counter2: acts in parental HEK cells, second KCC2 counter-screen. shares compounds with Cl transport mod. HEK293 parental, thallium flux FluoZin-2 fluorescence slope. thallium flux slope at 10 µM. hit rate 33% among 3,700;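 active means thallium flux slope above the same plate's solvent-control mean plus 3 SD in both duplicate wells; inconclusive means duplicate wells that disagreed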;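 further: run without ouabain in cells lacking the KCC2 cotransporter; slope of fluorescence scaled to its starting value between 10 and 20 s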
# * marks the source's active call; other numbers are inactive results; i = inactive; ? = inconclusive; . = not tested or not shown. This is a sample that favours compounds with a hit; in the whole collection about 4.2% have one here.
SMILES,Rad51 HR inh,SKKanGAS inh,Cl transport mod,WT yeast gro inh,Insulin prom up,Autophagy mod,KCC2 sec1,KCC2 bumet counter,KCC2 secondary2,HEK293 Tl flux,KCC2 ouabain,HEK counter2
CCc1ccc(NC(=O)c2cc(C)on2)cc1,4.6,-8.9,-0.829,15.9,1.07,i,.,.,.,.,.,.
CC1(C(=O)Nc2ccc3c(c2)OCO3)CC1(Cl)Cl (centres undefined),.,-5.6,.,.,.,.,.,.,.,.,.,.
Cc1ccc(S(=O)(=O)NC(C)C(=O)NC2CCCCCC2)cc1 (centres undefined),6.7,-0.4,0.0074,-5.4,0.17,i,.,.,.,.,.,.
O=C(N/N=C/c1ccc([N+](=O)[O-])s1)c1ccccc1,2.8,15.3,6.36*,51.6,-1.83,i,0.0106,0.0172*,0.0349,?,0.0278*,?
C=C(C)Cn1c(CCCNC(=O)CC)nc2ccccc21,-2.2,1.0,-4.97*,-4.8,.,i,0.00848,0.00652,0.0328,0.00786,0.0233,0.0107
CCC1=NN2C(=N)/C(=C\c3cccn3-c3ccc(Br)cc3)C(=O)N=C2S1,0.4,37.5,11.3*,23.4,.,i,0.00748,0.0224*,0.0325,0.019*,0.0253*,0.0141*
O=C(NCc1cccnc1)c1ccc(Br)o1,.,-3.5,.,.,.,.,.,.,.,.,.,.
c1ccc(-c2cn3nc4c(nc3n2)CCCC4)cc1,-11.9,14.3,-4.51*,7.6,0.44,i,0.00758,0.00503,0.0257*,?,0.0163*,0.00813*
Cc1cc(-c2ccccc2)c(C#N)c(=S)[nH]1,-5.4,6.3,6.95*,12.6,0.9,i,0.0171*,0.0283*,0.0343,0.0162*,0.0277,0.012*
CC(=O)c1cccc(NC(=O)NNC(=O)c2ccc(-c3ccccc3)cc2)c1,.,-2.7,.,.,.,.,.,.,.,.,.,.
CCC(=O)c1ccc(OCC(O)Cn2nnc3ccccc32)cc1 (centres undefined),4.1,-18.5,0.539,5.2,1.27,i,.,.,.,.,.,.
C/C(=N\O)c1ccc(Cl)c(Cl)c1,26.3,-3.8,-0.032,.,-0.07,.,.,.,.,.,.,.
COc1cccc(CC(=O)NNC(=O)c2c(-c3ccccc3)noc2C)c1,10.9,-2.6,-0.259,.,-0.27,.,.,.,.,.,.,.
Cc1nc2c(-c3ccccc3)c(C)[nH]n2c(=O)c1Cc1ccccc1,-15.9,52.5*,4.93*,12.8,-0.25,i,0.00721,0.0195*,0.0313,0.0149*,?,0.0164*
Cc1nc(-c2ccc(S(=O)(=O)Nc3cccc(S(N)(=O)=O)c3)s2)cs1,12.6,5.6,0.982,.,0.07,.,.,.,.,.,.,.
COc1cc(/C=C2\SC(=O)N(c3cccc(Cl)c3)C2=O)cc([N+](=O)[O-])c1O,2.8,.,-0.35,56.4,-0.99,i,.,.,.,.,.,.
Cc1onc(C(=O)N2CCN(Cc3ccccc3)CC2)c1[N+](=O)[O-],-4.4,7.5,-4.1*,-11.3,0.1,i,0.00884,0.00654,?,0.00749,0.0194*,0.0104
COc1ccccc1CN1CC(C(=O)NCc2nccn2C)CCC1=O (centres undefined),.,-4.4,.,.,.,.,.,.,.,.,.,.
CCOc1cc(/C=C(/C#N)c2ccc(F)cc2)ccc1OCc1ccc(C(=O)O)o1,10.7,21.4,-4.91*,-11.9,.,i,0.0159,0.00405,0.0237*,0.00547*,0.0123*,?
CC(=O)Nc1ccc(S(=O)(=O)Nc2cccc(-c3nc4ccccc4o3)c2)cc1,0.8,-6.6,.,3.8,.,i,0.00871,?,0.0332,0.00398,0.0189,0.0118
O=[N+]([O-])c1ccc(Cl)c(S(=O)(=O)N2CCCCCC2)c1,6.1,6.3,0.0392,-1.5,-0.25,i,.,.,.,.,.,.
CCOc1ccc(CCNC(=O)C2CCC(=O)N2CCc2ccccc2)cc1OCC (centres undefined),5.0,.,.,16.6,-0.21,i,0.0161,0.00396,0.0309,0.00688,0.016,0.00977
Cc1ccc(C)c(S(=O)(=O)N2CCN(CC(=O)N3CCc4ccccc4C3)CC2)c1,-9.4,3.3,-4.14*,8.0,1.88,i,0.0072,0.00585,0.0298,0.00675,0.0218*,?
CC1CCCCC1NC(=S)NC(=O)c1cccs1 (centres undefined),-12.3,25.6,117*,.,-0.64,.,0.0272*,0.14*,0.0321,0.0578*,0.0639*,0.0175*
O=C(COC(=O)CNS(=O)(=O)/C=C/c1ccccc1)Nc1cc(S(=O)(=O)N2CCCCC2)ccc1Cl,13.6,-28.0,-0.876,-5.5,-0.42,i,.,.,.,.,.,.
SMILES,Rad51 HR inh,SKKanGAS inh,Cl transport mod,WT yeast gro inh,Insulin prom up,Autophagy mod,KCC2 sec1,KCC2 bumet counter,KCC2 secondary2,HEK293 Tl flux,KCC2 ouabain,HEK counter2
Cn1c(-c2ccc3c(c2)OCO3)cnc1NC(=O)CCC(=O)NCCc1ccccc1,-1.6,-0.5,-3.66*,13.0,-0.16,i,0.0077,0.00659,0.0296,0.00779,0.0185,?
O=C1/C(=C\c2ccc(O)c(O)c2)SC(=S)N1Cc1ccccc1,.,-1.7,.,.,.,.,.,.,.,.,.,.
N#Cc1cc2c(nc1SCC(O)CS(=O)(=O)Cc1ccccc1)CCCC2 (centres undefined),-6.7,0.6,-2.87*,5.1,0.58,i,?,0.00533,0.0317,0.0072,?,0.0102
C=C(C)CNC(=S)N/N=C/c1c(F)cccc1F,-1.0,-14.5,15.8*,19.0,-0.16,i,0.0204*,0.0479*,?,0.0229*,0.0303*,0.025*
Cc1onc(-c2ccccc2)c1C(=O)NNC(=S)NC(=O)/C=C/c1ccccc1,3.9,50.8*,6.32*,-42.9,.,i,0.0131*,0.0372*,0.0349,0.0171*,0.0352*,0.0123*
Cc1c(Br)c([N+](=O)[O-])nn1CCCC(=O)N1CCN(c2ccccc2)CC1,4.6,-2.2,-0.0993,18.3,0.89,i,.,.,.,.,.,.
O=C(NCC1CCCO1)c1cc(-c2ccc(F)cc2)no1 (centres undefined),.,-3.8,.,.,.,.,.,.,.,.,.,.
CCCSc1nc2c(c(=O)[nH]c(=O)n2C)n1C,-1.6,5.0,10.7*,17.2,0.6,i,0.0163,0.00479,0.0275,0.00763,0.0165,0.0102
N/C(Cc1cccs1)=N\OC(=O)COc1ccccc1Cl,-8.6,13.4,.,24.9,-0.14,i,0.00817,0.00537,0.0319,?,0.0183,0.00931
